According to ChEMBL document CHEMBL3102803, “Design, synthesis, and biological evaluation of novel piperidine-4-carboxamide derivatives as potent CCR5 inhibitors” (Eur J Med Chem, 2014):

Assays:
[1] = target: T1, C-C chemokine receptor type 5 (Homo sapiens, UniProt P51681); experiment: Inhibition of CCR5 (unknown origin) expressed in CHO cells assessed as inhibition of RANTES-induced intracellular Ca2+ mobilization after 10 mins by Fluo-4 AM staining-based fluorescence assay; format: functional, cell-based
[2] = test system: HEK293; experiment: Cytotoxicity against HEK293 cells at 50 uM after 7 hrs by CCK-8 assay; format: cell-based; conditions: human, hek293, 7 h
Outline: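 HEK293 cells at 5000 cells/well preincubated 24 h at 37 °C in 5% CO2, then exposed to compound for 7 h. CCK-8 reagent added, plates incubated a further 2 h at 37 °C, and absorbance read at […].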

[3] = target: T1, C-C chemokine receptor type 5; experiment: Antagonist activity at CCR5 (unknown origin) expressed in CHO cell membranes assessed as inhibition of RANTES-stimulated [35S]-GTPgammaS binding after 1 hr by liquid scintillation counting analysis; format: functional
[4] = test system: Human immunodeficiency virus 1; experiment: Antiviral activity against HIV-1 infected in human SupT1 cells assessed as inhibition of viral infectivity after 48 hrs by luciferase reporter gene assay; format: functional, organism-based; conditions: Human immunodeficiency virus 1, SUP-T1, 48 h
Outline: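 Pseudovirions made by co-transfecting 293T cells with pNL-Luc-E- and pENV-R5. Supernatant collected at 48 h, filtered, and capsid protein quantified by p24 antigen-capture ELISA. SupT1 cells (1 × 10^5) infected with supernatant in the presence of compound, lysed 48 h post-infection, and firefly luciferase activity measured.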

[5] = target: hERG (KCNH2) (Homo sapiens, UniProt Q12809); experiment: Inhibition of human ERG at 3 uM by patch clamp assay
[6] = Oral bioavailability in Sprague-Dawley rat at 25 mg/kg; format: ADME, organism-based; conditions: in vivo
[7] = Half life in Sprague-Dawley rat at 25 mg/kg, po; format: ADME, organism-based; design: dose 25 mg/kg, route oral; conditions: in vivo
[8] = Half life in Sprague-Dawley rat at 4 mg/kg, iv; format: ADME, organism-based; design: dose 4 mg/kg, route intravenous; conditions: in vivo
[9] = AUC (0 to 24 hrs) in Sprague-Dawley rat at 25 mg/kg, po; format: ADME, organism-based; design: time < 24 hr, dose 25 mg/kg, route oral; conditions: plasma
[10] = AUC (0 to 24 hrs) in Sprague-Dawley rat at 4 mg/kg, iv; format: ADME, organism-based; design: time < 24 hr, dose 4 mg/kg, route intravenous; conditions: plasma
[11] = Plasma clearance in Sprague-Dawley rat at 25 mg/kg, po; format: ADME, organism-based; design: dose 25 mg/kg, route oral
[12] = Plasma clearance in Sprague-Dawley rat at 4 mg/kg, iv; format: ADME, organism-based; design: dose 4 mg/kg, route intravenous
[13] = test system: Rattus norvegicus; experiment: Volume of distribution at steady state in Sprague-Dawley rat at 25 mg/kg, po; format: ADME, organism-based; design: dose 25 mg/kg, route oral; conditions: in vivo
[14] = Volume of distribution at steady state in Sprague-Dawley rat at 4 mg/kg, iv; format: ADME, organism-based; design: dose 4 mg/kg, route intravenous; conditions: in vivo, read-out: Vdss

T1 sequence (P51681 whole entry): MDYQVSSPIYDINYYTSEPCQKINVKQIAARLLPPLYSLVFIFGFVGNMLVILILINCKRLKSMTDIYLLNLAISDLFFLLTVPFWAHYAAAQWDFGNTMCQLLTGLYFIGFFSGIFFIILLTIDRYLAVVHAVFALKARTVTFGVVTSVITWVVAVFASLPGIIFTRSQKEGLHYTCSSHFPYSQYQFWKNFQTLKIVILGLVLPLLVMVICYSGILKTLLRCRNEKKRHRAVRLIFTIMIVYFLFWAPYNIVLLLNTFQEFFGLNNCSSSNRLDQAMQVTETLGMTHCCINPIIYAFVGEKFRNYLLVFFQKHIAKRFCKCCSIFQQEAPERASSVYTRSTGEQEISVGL
hERG (KCNH2), sequence (Q12809 whole entry): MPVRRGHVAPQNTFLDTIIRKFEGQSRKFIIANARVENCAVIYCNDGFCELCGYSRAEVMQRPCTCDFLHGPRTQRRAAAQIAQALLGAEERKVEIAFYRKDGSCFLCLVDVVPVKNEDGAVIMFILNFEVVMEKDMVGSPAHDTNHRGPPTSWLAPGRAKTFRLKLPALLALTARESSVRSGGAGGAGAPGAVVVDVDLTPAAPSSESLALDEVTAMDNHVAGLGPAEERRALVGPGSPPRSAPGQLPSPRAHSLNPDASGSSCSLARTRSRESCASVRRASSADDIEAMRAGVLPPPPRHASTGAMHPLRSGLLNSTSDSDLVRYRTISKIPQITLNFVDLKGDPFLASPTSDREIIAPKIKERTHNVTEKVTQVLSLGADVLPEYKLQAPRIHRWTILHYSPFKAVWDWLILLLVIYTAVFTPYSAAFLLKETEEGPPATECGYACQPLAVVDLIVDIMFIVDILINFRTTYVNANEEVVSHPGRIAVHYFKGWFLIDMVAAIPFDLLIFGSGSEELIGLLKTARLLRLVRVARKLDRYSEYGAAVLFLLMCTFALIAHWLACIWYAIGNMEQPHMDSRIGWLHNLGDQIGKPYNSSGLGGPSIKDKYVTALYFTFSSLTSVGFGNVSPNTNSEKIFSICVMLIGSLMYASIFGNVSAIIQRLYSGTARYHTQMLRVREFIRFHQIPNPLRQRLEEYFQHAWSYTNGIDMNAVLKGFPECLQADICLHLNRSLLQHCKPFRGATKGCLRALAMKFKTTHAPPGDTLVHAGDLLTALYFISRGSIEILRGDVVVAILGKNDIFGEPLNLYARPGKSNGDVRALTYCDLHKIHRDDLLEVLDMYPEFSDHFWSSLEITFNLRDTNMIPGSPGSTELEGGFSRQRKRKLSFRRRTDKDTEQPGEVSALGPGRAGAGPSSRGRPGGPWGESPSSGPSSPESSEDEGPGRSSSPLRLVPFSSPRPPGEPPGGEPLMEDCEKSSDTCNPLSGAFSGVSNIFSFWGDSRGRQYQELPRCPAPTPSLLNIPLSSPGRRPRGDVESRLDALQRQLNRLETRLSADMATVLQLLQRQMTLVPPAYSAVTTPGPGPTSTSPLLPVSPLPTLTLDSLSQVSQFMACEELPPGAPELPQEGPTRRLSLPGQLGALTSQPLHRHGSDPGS

| Compound | IC50 [1] | Activity [2] | also measured |
| --- | --- | --- | --- |
| CCN(CCc1ccccc1)C(=O)C1CCN(CCCN(C(=O)C2CCN(C(C)=O)CC2)c2cccc(Cl)c2)CC1 | 0.0264 µM | Non-toxic | – |
| CC(=O)N1CCC(C(=O)N(CCCN2CCC(C(=O)NCCc3ccc(F)cc3)CC2)c2cccc(Cl)c2)CC1 | 0.197 µM | Non-toxic | – |
| CCN(C(=O)Cc1ccccc1)C1CCN(CCCN(C(=O)C2CCN(C(C)=O)CC2)c2cccc(Cl)c2)CC1 | 0.252 µM | – | IC50 [3]: 0.007 µM |
| Cc1nnc(C(C)C)n1[C@H]1C[C@H]2CC[C@@H](C1)N2CC[C@H](NC(=O)C1CCC(F)(F)CC1)c1ccccc1 [MARAVIROC] | – | – | IC50 [4]: 0.0011 µM |
| CCN(CCc1ccc(Cl)cc1)C(=O)C1CCN(CCCN(C(=O)C2CCN(C(C)=O)CC2)c2cccc(Cl)c2)CC1 | 0.126 µM | Non-toxic | – |
| CCN(Cc1ccc(C)cc1)C(=O)C1CCN(CCCN(C(=O)C2CCN(C(C)=O)CC2)c2cccc(Cl)c2)CC1 | 0.202 µM | Non-toxic | – |
| CCN(C(=O)C1CCN(CCCN(C(=O)C2CCN(C(C)=O)CC2)c2cccc(Cl)c2)CC1)c1ccccc1 | > 1 µM | Non-toxic | – |
| CCN(CCc1ccc(F)cc1)C(=O)C1CCN(CCCN(C(=O)C2CCN(C(C)=O)CC2)c2cccc(Cl)c2)CC1 | 0.152 µM | Non-toxic | – |
| CC(=O)N1CCC(C(=O)N(CCCN2CCC(C(=O)NCCc3ccc(Cl)cc3)CC2)c2cccc(Cl)c2)CC1 | 0.0867 µM | Non-toxic | – |
| CCN(Cc1ccc(F)cc1)C(=O)C1CCN(CCCN(C(=O)C2CCN(C(C)=O)CC2)c2cccc(Cl)c2)CC1 | 0.32 µM | Non-toxic | – |
| CCN(Cc1ccc(Cl)cc1)C(=O)C1CCN(CCCN(C(=O)C2CCN(C(C)=O)CC2)c2cccc(Cl)c2)CC1 | 0.0935 µM | Non-toxic | – |
| CCN(Cc1ccc(C#N)cc1)C(=O)C1CCN(CCCN(C(=O)C2CCN(C(C)=O)CC2)c2cccc(Cl)c2)CC1 | 0.473 µM | Non-toxic | – |

Continued, in another order:

| IC50 [1] | Compound | Activity [2] | also measured |
| --- | --- | --- | --- |
| 0.076 µM | CC(=O)N1CCC(C(=O)N(CCCN2CCC(C(=O)NCCc3ccccc3)CC2)c2cccc(Cl)c2)CC1 | Non-toxic | – |
| 0.0641 µM | CC(=O)N1CCC(C(=O)N(CCCN2CCC(C(=O)N(C)Cc3ccccc3)CC2)c2cccc(Cl)c2)CC1 | Non-toxic | – |
| 0.0255 µM | CC(=O)N1CCC(C(=O)N(CCCN2CCC(C(=O)NCc3ccc(Cl)cc3)CC2)c2cccc(Cl)c2)CC1 | Non-toxic | IC50 [4]: 0.0941 µM |
| 0.0257 µM | CC(=O)N1CCC(C(=O)N(CCCN2CCC(C(=O)NCc3ccccc3)CC2)c2cccc(Cl)c2)CC1 | Non-toxic | inhibition at 3 µM [5]: 15.2%; bioavailability [6]: 15%; half-life [7]: 42.6 min; half-life [8]: 44.4 min; AUC(0-t) at 24 h [9]: 3130 ng·h/mL; AUC(0-t) at 24 h [10]: 3250 ng·h/mL; CL/F [11]: 148 mL/min/kg; clearance [12]: 20.8 mL/min/kg; Vdss [13]: 8.99 L/kg; Vd [14]: 1.23 L/kg; IC50 [4]: 0.073 µM |
| 0.0355 µM | CC(=O)N1CCC(C(=O)N(CCCN2CCC(C(=O)NCc3ccc(F)cc3)CC2)c2cccc(Cl)c2)CC1 | Non-toxic | – |
| > 1 µM | CC(=O)N1CCC(C(=O)N(CCCN2CCC(C(=O)Nc3ccccc3)CC2)c2cccc(Cl)c2)CC1 | Non-toxic | – |
| 0.0753 µM | CC(=O)N1CCC(C(=O)N(CCCN2CCC(C(=O)NCc3ccc(C#N)cc3)CC2)c2cccc(Cl)c2)CC1 | Non-toxic | – |
| 0.525 µM | CCN(Cc1ccccc1)C(=O)C1CCN(CCCN(C(=O)C2CCN(C(C)=O)CC2)c2cccc(Cl)c2)CC1 | Non-toxic | – |
